Measurements: PMC4532310 (Nature, 2015)
Entries after “also recorded” stand apart in the source; their conditions may differ. Bridges are numbered along the chain shown (N, C = ends). Where no end group is shown, it is not given here.

T1: ER (ERECTA) ectodomain, ERΔK-GFP (Arabidopsis thaliana, UniProt Q42371)
T1 sequence (Q42371 25-580 limits assumed): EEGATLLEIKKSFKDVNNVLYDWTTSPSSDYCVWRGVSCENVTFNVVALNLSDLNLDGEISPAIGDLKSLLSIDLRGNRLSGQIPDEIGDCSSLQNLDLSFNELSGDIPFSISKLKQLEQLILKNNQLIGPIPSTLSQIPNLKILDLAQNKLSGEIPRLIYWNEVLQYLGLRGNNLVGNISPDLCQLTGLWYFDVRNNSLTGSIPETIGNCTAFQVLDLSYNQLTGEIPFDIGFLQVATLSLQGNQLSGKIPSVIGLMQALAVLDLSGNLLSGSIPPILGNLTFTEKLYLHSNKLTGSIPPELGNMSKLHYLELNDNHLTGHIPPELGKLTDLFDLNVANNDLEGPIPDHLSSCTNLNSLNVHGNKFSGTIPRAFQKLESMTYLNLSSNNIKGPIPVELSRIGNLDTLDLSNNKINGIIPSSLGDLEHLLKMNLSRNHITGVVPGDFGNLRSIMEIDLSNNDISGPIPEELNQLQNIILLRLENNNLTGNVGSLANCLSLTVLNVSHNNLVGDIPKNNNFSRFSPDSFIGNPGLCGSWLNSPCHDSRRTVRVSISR

T2: TMM (TOO MANY MOUTHS), TMM-GFP (Arabidopsis thaliana, UniProt Q9SSD1)
T2 sequence (Q9SSD1 24-496): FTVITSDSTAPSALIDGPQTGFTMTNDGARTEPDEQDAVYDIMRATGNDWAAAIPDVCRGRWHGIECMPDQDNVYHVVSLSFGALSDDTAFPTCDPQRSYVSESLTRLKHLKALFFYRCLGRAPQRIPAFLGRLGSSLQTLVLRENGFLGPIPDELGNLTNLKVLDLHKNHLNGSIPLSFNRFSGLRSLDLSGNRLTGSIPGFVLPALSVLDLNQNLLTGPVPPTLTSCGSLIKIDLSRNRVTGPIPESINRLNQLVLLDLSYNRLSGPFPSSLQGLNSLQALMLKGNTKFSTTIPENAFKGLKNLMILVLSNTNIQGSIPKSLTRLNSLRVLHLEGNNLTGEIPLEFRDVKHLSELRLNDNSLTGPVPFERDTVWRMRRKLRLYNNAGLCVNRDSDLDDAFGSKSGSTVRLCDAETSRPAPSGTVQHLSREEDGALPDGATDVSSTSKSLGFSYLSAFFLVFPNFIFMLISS

T3: ER ectodomain (ERΔK-GFP) (Arabidopsis thaliana, UniProt Q42371)
T3 sequence (Q42371 25-580 limits assumed): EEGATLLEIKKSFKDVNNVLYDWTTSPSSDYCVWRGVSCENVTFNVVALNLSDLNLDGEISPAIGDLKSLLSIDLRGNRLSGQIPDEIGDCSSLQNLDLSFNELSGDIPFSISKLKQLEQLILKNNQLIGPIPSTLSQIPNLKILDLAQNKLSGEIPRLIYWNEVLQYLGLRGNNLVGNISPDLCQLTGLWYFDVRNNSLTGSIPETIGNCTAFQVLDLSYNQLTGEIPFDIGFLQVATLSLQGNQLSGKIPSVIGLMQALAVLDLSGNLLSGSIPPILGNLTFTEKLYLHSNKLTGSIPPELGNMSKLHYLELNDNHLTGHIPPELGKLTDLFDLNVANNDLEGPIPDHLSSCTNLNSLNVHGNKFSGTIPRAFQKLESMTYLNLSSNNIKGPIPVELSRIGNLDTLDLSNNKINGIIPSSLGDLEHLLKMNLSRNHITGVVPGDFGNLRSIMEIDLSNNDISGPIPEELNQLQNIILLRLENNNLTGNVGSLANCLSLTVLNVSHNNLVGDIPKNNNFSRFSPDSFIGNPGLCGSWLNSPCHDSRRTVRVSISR


How the values were obtained:
[1] = biological target: T1, ER (ERECTA) ectodomain, ERΔK-GFP; assay: QCM direct binding, ERΔK-GFP-functionalized chip; settings: frequency change, phosphate buffer, 4°C
Outline: (§1)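 Purified GFP-fused receptors (ERΔK-GFP, TMM-GFP) or control GFP are obtained from N. benthamiana. They are immobilised on gold QCM chips via anti-GFP antibody. Solutions of HPLC-purified, bioassay-verified bioactive peptide are then introduced, and binding is recorded as frequency change. Each run yields 10-20 points (average, SD). Replicate runs: ER n=4 Stomagen, n=2 MEPF2; TMM n=2 Stomagen, n=3 MEPF2; GFP n=3 Stomagen, n=2 MEPF2.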

[2] = biological target: T2, TMM (TOO MANY MOUTHS), TMM-GFP; assay: QCM direct binding, TMM-GFP-functionalized chip; settings: frequency change, phosphate buffer, 4°C
Outline: as §1

GFP = assay: QCM direct binding, control GFP chip; settings: frequency change, phosphate buffer, 4°C, Stomagen n=3, MEPF2 n=2
Outline: as §1

ER ectodomain (ERΔK-GFP) = biological target: T3, ER ectodomain (ERΔK-GFP); assay: Ligand competition assay, Stomagen vs MEPF2-MYC-HIS for binding to ER
Outline: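 ER ectodomain–GFP (ERΔK-GFP) is expressed in N. benthamiana, and microsomal fractions are prepared. Fractions are incubated with 1 μM bioactive MEPF2-MYC-HIS plus Stomagen at 0-23.4 μM, then ER is immunoprecipitated. The co-IP'd tagged MEPF2 is immunoblotted first, and the same blot is re-probed with anti-Stomagen antibody. Blots are quantified from four biological replicates (S.E.M.), and IC50 is derived from this immunoblot-based quantification.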

TMM = assay: Co-IP with TMM-GFP; type: binding, Arabidopsis; settings: N. benthamiana microsomal fraction; 1 μM peptide; anti-GFP IP
[3] = system: Arabidopsis wild-type seedlings, abaxial cotyledon epidermis; type: in vivo; settings: independent batch of Stomagen used in Fig. 3c, five days, n=8 (Peak 1), n=6 (Peak 2)
MPK3 and MPK6 = assay: MAPK phosphorylation assay in Arabidopsis seedlings; type: in vivo; settings: MEPF2 2.5 μM, Arabidopsis wild-type seedlings; anti-phosphoERK immunoblot
Outline: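 Peptide (MEPF2) is applied to wild-type Arabidopsis seedlings and sampled over a time course. Heat-denatured peptide serves as a control. Extracts are immunoblotted with anti-phosphoERK antibody to detect phosphorylated MPK6 and MPK3, and Coomassie-stained total protein is shown. Four and two biological replicates are run for the two blot series.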

[4] = biological target: ER ectodomain fused to GFP (ERΔK-GFP) (Arabidopsis); assay: co-IP

Molecule | binding to ERΔK-GFP (words) [1] | binding to TMM (words) [2] | binding to control GFP (GFP) | IC50 (ER ectodomain (ERΔK-GFP)) | replacement of MEPF2 for ER-binding (ER ectodomain (ERΔK-GFP); 1 μM bioactive MEPF2-MYC-HIS, increasing Stomagen 0-23.4 μM, IP and immunoblot) | association with TMM by Co-IP (TMM) | bioactivity, HPLC peaks of independent batch used for QCM [3] | binding to ERΔK-GFP (words) ([1]; listed as EPF2) | binding to TMM (words) ([2]; listed as EPF2) | time after which MPK3/MPK6 phosphorylation declined (MPK3 and MPK6) | time to phosphorylation of MPK3 and MPK6 (MPK3 and MPK6) | IC50 [4]
IGSTAPTCTYNECRGCRYKCRAEQVPVEGNDPINSAYHYRCVCHR (disulfide 8-41, 13-20, 16-43) [Stomagen] | saturable binding to the ER ectodomain fused to GFP (ERΔK-GFP) with similar dissociation constants at a nanomolar range; also recorded: bind to ER and TMM with a similar affinity | bound to TMM with high affinity; also recorded: bind to ER and TMM with a similar affinity | No significant binding | 454 nM | replaced MEPF2 for ER-binding | associates with all ER-family RKs and TMM | bioactive | – | – | – | – | –
TGSSLPDCSYACGACSPCKRVMISFECSVAESCSVIYRCTCRGRYYHVPSRA (disulfide 8-39, 12-18, 15-41, 27-33) [MEPF2] | saturable binding to the ER ectodomain fused to GFP (ERΔK-GFP) with similar dissociation constants at a nanomolar range | bound to TMM with high affinity | No significant binding | – | – | – | – | bind to ER and TMM with a similar affinity | bind to ER and TMM with a similar affinity | 2 h | 10 min | –
IGSTAPTCTYNECRGCRYKCRAEQVPVEGNDPINSAYHYRCVCHR [Stomagen/EPF-LIKE9 peptide (bioactive Stomagen)] | – | – | – | – | – | – | – | – | – | – | – | 454 nM
